Fold change (FC) and IC50 data for 5 molecules are collected here from ChEMBL document CHEMBL4422613, “Amarisolide F, an Acylated Diterpenoid Glucoside and Related Terpenoids from Salvia amarissima” (J Nat Prod, 2019).

Structures are written as SMILES.

The species named for assay [1] is Homo sapiens. Kind of assay: Inhibition of MDR protein in human MCF7/Vin cells cultured in presence of vinblastine assessed as reversal fold at 42.1 uM after 72 hrs by sulforhodamine B assay. Type of assay: cell-based. The procedure, abridged:
(§1)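 Sensitive MCF-7 and MDR MCF-7/Vin cells in RPMI 1640 with 10% FBS at 37 °C, 5% CO2. The Vin+ stock was kept in medium with […] vinblastine and the Vin− stock in vinblastine-free medium. Cells were exposed to vinblastine (0.7 nM–11 μM) with or without compound (42.1 μM) for 72 h.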

For assay [2], the system named is HCT-116. Kind of assay: Cytotoxicity against human HCT116 cells after 72 hrs by sulforhodamine B assay. Type of assay: functional, cell-based. Conditions: HCT-116, 72 h.
For assay [3], the system named is HeLa. Kind of assay: Cytotoxicity against human HeLa cells after 72 hrs by sulforhodamine B assay. The class given is functional, cell-based. (In SRB staining, fixed cells bind dye roughly in proportion to their protein.)
The species entered for assay [4] is Homo sapiens. Kind of assay: Inhibition of MDR protein in human MCF7/Vin cells cultured in absence of vinblastine assessed as reversal fold at 42.1 uM after 72 hrs by sulforhodamine B assay. The class given is cell-based. In a few lines: as §1
Assay [5] deals with MDA-MB-231. Nature of the assay: Cytotoxicity against human MDA-MB-231 cells after 72 hrs by sulforhodamine B assay. The class given is functional, cell-based. The note with it: MDA-MB-231, 72 h.
Assay [6] relates to MCF7. Kind of assay: Cytotoxicity against human MCF7 cells after 72 hrs by sulforhodamine B assay. Type of assay: functional, cell-based. The note with it: MCF7, 72 h. The procedure, abridged: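 Cells kept in RPMI 1640 with 10% FBS at 37 °C, 5% CO2 in humidified air. Log-phase cells were treated in triplicate with compound at 0.4–42.1 μM for 72 h.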
The subject of assay [7] is HCT-15. Kind of assay: Cytotoxicity against human HCT15 cells after 72 hrs by sulforhodamine B assay. The class given is functional, cell-based. Conditions: HCT-15, 72 h.
The species entered for assay [8] is Homo sapiens. Nature of the assay: Inhibition of MDR protein in human MCF7/Vin cells cultured in absence of vinblastine assessed as reversal fold after 72 hrs by sulforhodamine B assay. The class given is cell-based.
Assay [9] is filed under the species Homo sapiens. Nature of the assay: Inhibition of MDR protein in human MCF7/Vin cells cultured in presence of vinblastine assessed as reversal fold after 72 hrs by sulforhodamine B assay. Type of assay: cell-based.
The species entered for assay [10] is Homo sapiens. Nature of the assay: Inhibition of MDR protein in human MCF7/Vin cells cultured in presence of vinblastine assessed as reversal fold at 25 ug/ml after 72 hrs by sulforhodamine B assay. Type of assay: cell-based.
For assay [11], the species on record is Homo sapiens. Nature of the assay: Inhibition of MDR protein in human MCF7/Vin cells cultured in absence of vinblastine assessed as reversal fold at 25 ug/ml after 72 hrs by sulforhodamine B assay. Type of assay: cell-based.
The species named for assay [12] is Homo sapiens. Nature of the assay: Inhibition of MDR protein in human MCF7/Vin cells cultured in presence of vinblastine assessed as reversal fold at 5 ug/ml after 72 hrs by sulforhodamine B assay. Type of assay: cell-based.
The species entered for assay [13] is Homo sapiens. Nature of the assay: Inhibition of MDR protein in human MCF7/Vin cells cultured in absence of vinblastine assessed as reversal fold at 5 ug/ml after 72 hrs by sulforhodamine B assay. The class given is cell-based.

Broadly, the IC50 is the concentration at which inhibition is half-maximal. A high value points to weaker potency. On to `CC(=O)OC[C@H]1O[C@@H](OC(=O)[C@H]2CC[C@@]34COC(=O)[C@@]3(O)CC=C[C@@]4(O)[C@@]2(C)CC(=O)c2ccoc2)[C@H](O)[C@@H](O)[C@@H]1O`, for which the fold change (FC) in assay [1] turned out to be 12; in [4] it was 2.1. For the same molecule, the concentration for half-maximal inhibition (IC50) in assay [2], in [3], in [5], in [6] and in assay [7] was above 42 µM each time.
For the molecule `CC(=O)O[C@H]1O[C@@H](c2ccoc2)C[C@]12[C@H](C)C(=O)C[C@@]13COC(=O)C1=CC=C[C@H]32`, the fold change (FC) in assay [8] was determined as 54; in assay [9] it was 2.6.
With `C[C@@H]1C(=O)CC2=C(/C=C\C=C\[C@@]13C[C@@H](O)c1ccoc1[C@H]3O)C(=O)OC2`, the fold change (FC) came to 10700 in assay [10] and 8440 in assay [11].
`COC(=O)[C@H]1[C@H]2C[C@@H]3c4[nH]c5cc(OC)ccc5c4CCN3C[C@H]2C[C@@H](OC(=O)c2cc(OC)c(OC)c(OC)c2)[C@@H]1OC`: the fold change (FC) was 29.2 in [12] and 5 in assay [13].
With `O=C1C=CC[C@]2(O)C(=O)OC[C@@]12CCc1ccc(-c2ccoc2)oc1=O`, the figures for the fold change (FC) in assay [8] and in assay [9] were 3.1 and 5.8, respectively.
